What follows are compounds tested on T-cell (assay: Immunosuppressant activity in human T lymphocytes assessed as inhibition of anti-human CD3 and anti-human CD28 monoclonal antibody-induced T lymphocyte proliferation incubated for 72 hrs by FACS analysis).
Type: functional, cell-based
How it was run: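 Stimulated human T lymphocytes were exposed to compounds over 0.01−30 μg/mL. Proliferation was read by FACS, with forward and side scatter used to score antiproliferative activity and cytotoxicity together. Three independent experiments were run, expressed as mean ± standard deviation relative to the untreated, stimulated control.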

SMILES | IC50 [µM]
C=C1C(=O)O[C@@H]2[C@H]3C(C)=CC[C@@H](O)[C@]3(C)CC[C@@H]12 [SANTAMARIN] | 19.6
COc1ccc(-c2cc(=O)c3c(O)c(OC)c(O)cc3o2)cc1OC [EUPATILIN] | 11.7
C=C1C(=O)O[C@H]([C@@H]2C(=O)C=C[C@]2(C)O)[C@H]1CCC(C)=O (relative stereo) [SECOTANAPARTHOLIDE B] | 1
C=C1C(=O)O[C@@H]2[C@@H]3[C@@]4(C=C[C@@]3(C)[C@@]3(C4)C(=O)O[C@@H]4[C@H]5C(C)=CC(=O)C5=C(C)C[C@H](OC(C)=O)[C@H]43)[C@](C)(O)CC[C@@H]12 | 3.2
COc1cc(-c2cc(=O)c3c(O)c(OC)c(O)cc3o2)ccc1O [JACEOSIDINE] | 5.8
C=C1C(=O)O[C@H]2[C@H]1[C@@H](OC(C)=O)CC(C)=C1C[C@H]3O[C@@]3(C)[C@@H]12 | 1.9
C=C1C(=O)O[C@H]2[C@H]1CC[C@@](C)(O)[C@]13O[C@H]1[C@H]1O[C@@]1(C)[C@H]23 [ARTECANIN] | 2.7
C=C1[C@@H](OC(C)=O)C[C@@H](O)[C@]2(C)CCC3=C(COC(C)=O)C(=O)O[C@@H]3[C@@H]12 | 13.8
C=C1C(=O)O[C@H]2[C@H]1CC[C@@](C)(O)[C@@]13O[C@@H]1[C@@H]1O[C@]1(C)[C@H]23 | 3.7
C=C1C(=O)O[C@H]([C@H]2C(=O)C=C[C@@]2(C)O)[C@H]1CCC(C)=O (relative stereo) | 1.2

What follows are compounds tested on T-cell (assay: Toxicity in anti-human CD3 and anti-human CD28 monoclonal antibody-stimulated human T lymphocytes assessed as induction of apoptosis at 3 times antiproliferative IC50 incubated for 48 hrs by annexin V-FITC and propidium iodide staining based FACS analysis).

SMILES | Activity
C=C1C(=O)O[C@H]2[C@H]1[C@@H](OC(C)=O)CC(C)=C1C[C@H]3O[C@@]3(C)[C@@H]12 | Non-Toxic

Source: ChEMBL document CHEMBL4392884, “Sesquiterpene Lactones from Artemisia argyi: Absolute Configuration and Immunosuppressant Activity” (J Nat Prod, 2019)
